The results in this text go back to article PMC11253873 (RSC Medicinal Chemistry, 2024).

Assay [1] relates to had1 mutant Pf strain (E1-C12). Put plainly: Growth inhibition of fosmidomycin-resistant had1 mutant P. falciparum. In kind it is cell-based, Plasmodium falciparum. The note with it: had1 mutant versus wild type 3D7. The procedure, abridged: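 Asynchronous cultures of wild-type 3D7 and fosmidomycin-resistant had1 strain E1-C12 are kept at 2% hematocrit in supplemented RPMI-1640 with 0.5% Albumax, under 5% O2/5% CO2/90% N2 at 37 °C. Parasites are diluted to 0.5% parasitemia and exposed to 1.2 nM–492.4 μM test compound from the start. After 3 days, DNA is read with PicoGreen (ex 485/em 528 nm). IC50 comes from a 4-parameter nonlinear fit. Technical duplicates, biological triplicate.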

Assay [2] has as its system MEP pathway in P. falciparum parasites. Put plainly: IPP rescue of inhibitor-treated P. falciparum. The assay is classed as cell-based, Plasmodium falciparum. As to conditions: 125 μM IPP added to media. The procedure, abridged: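 The rescue format is the standard 3-day growth assay with 125 μM IPP present throughout. Parasites are at 0.5% parasitemia and 2% hematocrit in supplemented RPMI-1640/Albumax, under 5% O2/5% CO2/90% N2 at 37 °C, with 1.2 nM–492.4 μM test compound. Growth is measured as PicoGreen DNA fluorescence and fitted to a 4-parameter dose–response curve. Technical duplicates, biological triplicate.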

For assay [3], the system named is Mtb H37Rv. Put plainly: microbe, parasite or virus in culture. In kind it is cell-based, Mycobacterium tuberculosis. The note with it: Mycobacterium tuberculosis, H37RV, 336 h, read-out: Mtb MIC.
Assay [4] concerns HepG2 cells. Put plainly: HepG2 cell inhibition. In kind it is cell-based. The note with it: Homo sapiens, HepG2, 24 h, read-out: HepG2 IC50.

Molecules are shown by their SMILES. Values after ≈ are worked out from the molar mass of the structure shown. Values joined by “and” are separate entries in the source; they are usually repeats but may differ in a detail not shown here. Identical values can stand only once. A value given as a limit tells only on which side of the number the result lay.

A word on the IC50: it is the midpoint of a concentration-inhibition curve. Consider `COc1ccc(C(C)ON(CCC(c2ccc(Cl)c(Cl)c2)P(=O)(OCOC(=O)C(C)(C)C)OCOC(=O)C(C)(C)C)C(C)=O)cc1` (stereo not shown) [Compound 7l, ({[1-(3,4-Dichlorophenyl)-3-{N-[1-(4-methoxyphenyl)ethoxy]acetamido}propyl]({[(2,2-dimethylpropanoyl)oxy]methoxy})phosphoryl}oxy)methyl 2,2-dimethylpropanoate], for which the “cross resistance of fosmidomycin-resistant had1 mutant Pf strain” value in assay [1] is reported as “displayed increased resistance”. Also, the “IPP rescue of growth of drug-treated P. falciparum parasites” value in assay [2] was “rescues the growth”. In addition, the MIC in assay [3] stood at 4.6 µg/mL (≈ 6.53 µM). In assay [4], the IC50 was > 100 µg/mL and > 140 µM.
